# RGS4 inh – inhibitors of human RGS4; P49798; HEK293 M3R/RGS4 inducible, Fluo-4 calcium flux; stronger effect = higher value; triggered by carbachol at its EC20; B-score at 10 µM; hit rate 0.45% among 310,000; AID 463165;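 active means B-score, a plate-corrected calcium signal, over three deviations above library mean, with baseline fluorescence within five deviations of library mean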;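 further: RGS4 expression induced by doxycycline in cells with stable M3 receptor; B-score is computed from the integrated fluorescence ratio over baseline after carbachol; higher B-score means a larger calcium signal and so more RGS4 inhibition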
# Target sequence (P49798 whole entry, looked up): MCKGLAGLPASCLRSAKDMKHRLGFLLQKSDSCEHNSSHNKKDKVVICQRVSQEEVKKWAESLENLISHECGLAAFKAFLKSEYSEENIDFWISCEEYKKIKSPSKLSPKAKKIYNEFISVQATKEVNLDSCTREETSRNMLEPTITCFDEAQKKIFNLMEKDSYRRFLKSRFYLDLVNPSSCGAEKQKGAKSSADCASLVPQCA
# RGS4 act – RGS4 potentiation or activation; HEK293 M3R/inducible RGS4, carbachol calcium flux Fluo4; stronger effect = lower value; B-score at 10 µM; hit rate 0.92% among 310,000;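 active means B-score of the integrated calcium signal more than 4 SD below the library mean, with starting fluorescence not abnormally high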;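 further: negative B-score means reduced calcium response which marks RGS4 activation or potentiation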
#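 System: HEK293 FlpIn-TREx cells, stable M3R, doxycycline-inducible RGS4. Timing: overnight RGS4 induction, 30 min dye load 37 °C, 20 min compound RT. Also added: carbachol, ECmax concentration. Measured by: Fluo4 fluorescence kinetic imaging of calcium. Evaluation: integrated calcium ratio converted to B score.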
# MrgX1 PAM – human MrgX1 positive allosteric modulation, primary screen. Q96LB2. MrgX1-HEK293, Fluo-4 calcium flux, FDSS; stronger effect = higher value. B-score at 10 µM. hit rate 0.63% among 310,000;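 active means plate-corrected calcium response at least 3 library SD above typical, normal starting fluorescence, not activating the receptor alone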;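 further: compound read alongside a low EC10 to EC30 dose of BAM8-22 agonist; peak minus trough fluorescence over baseline measured at the second addition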
# Target sequence (Q96LB2 whole entry, looked up): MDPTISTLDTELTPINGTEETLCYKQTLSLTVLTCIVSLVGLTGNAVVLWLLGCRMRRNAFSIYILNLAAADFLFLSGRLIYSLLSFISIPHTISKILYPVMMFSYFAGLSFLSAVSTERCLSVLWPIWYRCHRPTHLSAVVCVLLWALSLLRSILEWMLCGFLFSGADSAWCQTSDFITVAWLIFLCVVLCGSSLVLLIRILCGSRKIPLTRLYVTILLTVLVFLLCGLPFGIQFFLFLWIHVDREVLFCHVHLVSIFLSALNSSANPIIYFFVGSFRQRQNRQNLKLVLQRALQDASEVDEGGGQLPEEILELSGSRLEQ
# MrgX1 agonist – human MrgX1 receptor agonism, primary screen; B-score at 10 µM; Q96LB2; AID 588627; hit rate 0.44% among 310,000; MrgX1-HEK293 cells, Fluo-4 calcium fluorescence, agonist mode; stronger effect = higher value;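 active means calcium response B-score plate-corrected fluorescence ratio at least 3 library SD, with starting fluorescence B-score inside 5 SD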
#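 Assay system: MrgX1-expressing HEK293 cells / Amount: fifteen thousand cells per well / Doses: test compound in the initial addition of three / Timing: cells plated overnight, dye loaded 0.5 h 37 °C, 0.5 h room temperature / Technique: kinetic calcium dye fluorescence, Fluo-4 NW / Control set: positive and negative controls per plate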
# MrgX1 antagonist – human MrgX1 receptor antagonism, primary screen | AID 588676 | Q96LB2 | MRGX1-HEK293 calcium flux, Fluo-4, BAM8-22 antagonism; stronger effect = lower value | hit rate 1.3% among 310,000 | B-score at 10 µM;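 active means calcium-response B-score plate-corrected more than 3 library SD below zero, starting fluorescence within 5 deviations, no agonist response on first addition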;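 further: peak minus trough fluorescence over baseline after final BAM8-22 challenge near maximal dose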
# MrgX1 antag conf – reconfirmed antagonist of human MrgX1 receptor signaling; shares compounds with MrgX1 antagonist; MrgX1-HEK293, BAM8-22 calcium flux, Fluo-4; stronger effect = lower value; remaining BAM8-22 calcium response % of control (stronger effect = lower value), % at 10 µM; hit rate 19% among 2,300; AID 602420;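 active means remaining agonist calcium response no higher than 100% minus 3 SD of agonist-only control wells, with starting fluorescence near control levels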;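 further: agonist BAM8-22 given at a near maximal EC90 to ECmax level; peak minus minimum fluorescence divided by baseline after agonist addition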
# HEK293 Ca flux – activity in parental HEK293 cells lacking MrgX1; shares compounds with MrgX1 antagonist; fluorescence ratio F(max-min)/F0 at 10 µM; hit rate 2% among 4,000; Fluo-4 calcium fluorescence, FDSS;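 active means duplicate-averaged calcium fluorescence ratio at least three times the standard deviation of buffer wells, a nonspecific response in parental cells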
# HEK293 Ca counter – MrgX1 allosteric activator counter-screen hit in parental HEK293 cells. shares compounds with MrgX1 antagonist. parental HEK293 calcium flux, Fluo-4 fluorescence ratio; stronger effect = higher value. fluorescence ratio F(max-min)/F0 at 10 µM. hit rate 0.4% among 4,000;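 active means calcium fluorescence ratio, averaged over duplicates, at least 3 SD of the buffer-well ratio, meaning a nonspecific response in receptor-free cells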;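 further: untransfected parental HEK293 lacking MrgX1 used as counterscreen for MrgX1 allosteric activators; fluorescence change taken during the second addition on a kinetic imager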
# HEK293 Ca cntr2 – counter-screen for MrgX1 activators: effect in parental HEK293 cells; shares compounds with MrgX1 antagonist; Fluo-4 calcium fluorescence (FDSS); stronger effect = higher value; fluorescence ratio F(max-min)/F0 at 10 µM; hit rate 8.7% among 4,000;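 active means calcium fluorescence ratio at least three times the spread of buffer wells, meaning a non-specific response in parental cells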
# * hit, by the source's call; i = inactive; . = no result given. The list is not random: actives were taken first. Their share in the collection is about 3.5%.
SMILES,RGS4 inh,RGS4 act,MrgX1 PAM,MrgX1 agonist,MrgX1 antagonist,MrgX1 antag conf,HEK293 Ca flux,HEK293 Ca counter,HEK293 Ca cntr2
COCCn1nnnc1C(c1cccs1)N1CCN(c2cc(C)ccc2C)CC1 (stereo not drawn),i,i,i,i,-10.1*,i,i,i,i
CCOC(=O)N1CCN(C(=O)c2ccccc2N(C)S(C)(=O)=O)CC1,i,i,i,i,-7.64*,i,i,i,i
COc1cc2c(cc1NC(=O)C(c1ccccc1)c1ccccc1)CCCC2,i,i,i,i,i,.,.,.,.
CC1=C(C(=O)c2ccccc2)C(c2ccc(N3CCOCC3)cc2)NC(=O)N1 (stereo not drawn),i,i,i,i,-8.09*,73.4%*,i,i,i
Cn1nc(C(=O)OCC(=O)Nc2ccc3ccccc3c2)c2ccccc2c1=O,i,i,i,i,i,.,.,.,.
CCCCNC(=S)Nc1cc([N+](=O)[O-])ccc1C,i,i,i,i,i,.,.,.,.
Cc1ccc2oc(C(=O)Nc3nnc(C)s3)c(C)c2c1,i,i,i,i,-4.7*,i,i,i,i
CCOc1ccc(C(=O)NCc2ccccc2)cc1Br,i,i,i,i,-5.38*,85.1%*,i,i,i
Brc1ccc2nc(-c3c[nH]c4ccccc34)cn2c1,i,i,i,i,-5.35*,i,i,i,i
COC(=O)C1CSC(C(=O)OC)N1C(=O)CN1CCN(c2ccccc2)CC1 (stereo not drawn),i,i,i,i,-8.1*,77.3%*,i,i,i
CSc1n[nH]c2nc3c(c(=O)n12)C1(CCCC1)Cc1ccccc1-3,i,i,i,i,-5.44*,i,i,i,i
CCOc1ccccc1N1CCN(C(=O)c2cc(-c3cccnc3)nc3c(Cl)cccc23)CC1,i,i,i,i,-5.81*,i,0.421*,i,i
CCCNC(=O)/C=C/C(=O)O,i,i,i,i,i,.,.,.,.
C=CCNC(=S)N1CCN(Cc2ccccc2)CC1,i,i,i,i,i,.,.,.,.
Cc1cc(C)n2c(=O)c3ccc(Cl)cc3nc2c1C#N,i,i,i,i,-5.8*,i,i,i,i
COc1ccc(CCN(C)C(=O)c2cc(-c3ccccc3)nc3ccc(C)cc23)cc1OC,i,i,i,i,i,.,.,.,.
COc1ccc(CC(=O)NCC(=O)Nc2ccccc2Br)cc1,i,i,i,i,-6.03*,i,i,i,i
COc1ccc2nc(-n3c(C)ccc3C)sc2c1,i,i,i,i,-5.99*,i,i,i,i
CCC(C)C(NC(=O)c1ccc(Cl)cc1)C(=O)Nc1cccnc1 (stereo not drawn),i,i,i,i,-7.59*,i,i,i,i
O=S(=O)(Nc1ccc(N2CCCCC2)cc1)c1cccs1,i,i,i,i,i,.,.,.,.
CC(=O)c1cccc(S(=O)(=O)NC2CCCCCC2)c1,i,i,i,i,i,.,.,.,.
O=C(O)c1ccc2c(c1)SC1=NS(=O)(=O)CCN12,i,i,i,i,-14.3*,i,i,i,i
CS(=O)(=O)c1ccc(Cl)c(NC(=O)c2cc(S(=O)(=O)N3CCOCC3)ccc2N2CCCC2)c1,i,i,i,i,i,.,.,.,.
COc1ccc(OC)c(-n2c(-c3ccccc3)n[nH]c2=S)c1,i,i,i,i,-5.18*,i,i,i,i
Cc1cc(-n2c(C)c3c(C)nnc(C)c3c2C)ccc1N,i,i,i,i,i,.,.,.,.
SMILES,RGS4 inh,RGS4 act,MrgX1 PAM,MrgX1 agonist,MrgX1 antagonist,MrgX1 antag conf,HEK293 Ca flux,HEK293 Ca counter,HEK293 Ca cntr2
COc1ccc(NC(=O)CN(C)C(=O)c2ccc(-c3ccccc3Cl)o2)cc1,i,i,i,i,-4.72*,i,i,i,i
O=C(CCS(=O)(=O)c1ccc(Br)cc1)N1CCN(c2ccccc2F)CC1,.,.,i,i,-5.44*,i,i,i,i
COC(c1ccccc1)c1nnc(CCC(=O)N2CCN(C3CCCC3)CC2)o1 (stereo not drawn),i,i,i,i,-6.32*,i,i,i,i
Cc1ccc(NC(=O)COC(=O)[C@H](C)NC(N)=O)c(C)c1,i,i,i,i,i,.,.,.,.
COc1ccccc1NC(=O)CSc1nc(N)cc(N)n1,i,i,i,i,-5.54*,i,i,i,i
COc1ccc(N(C(=O)c2ccccc2)S(=O)(=O)c2cccs2)cc1,i,i,i,i,i,.,.,.,.
Cc1ccc(C(NC(=O)N2CCOCC2)C(Cl)(Cl)Cl)cc1F (stereo not drawn),i,i,i,i,-5.34*,80.9%*,i,i,i
O=C(NNC(=S)NC(=O)c1sc2ccccc2c1Cl)c1ccc(Cl)cc1,i,i,i,i,-18*,i,i,i,i
CNCCCOc1cccc(OC(C)C)c1,i,i,i,i,-7.29*,i,i,i,i
COc1ccc(/C=C/C(=O)c2cc3c(cc2N)OCO3)cc1,i,i,i,i,i,.,.,.,.
Nn1c(SCC(=O)Nc2ccccc2Br)nnc1-c1ccco1,i,i,i,i,i,.,.,.,.
Cc1cc2c(sc3c(C)ccc(C)c32)c(C)n1,i,i,i,i,i,.,.,.,.
Brc1cccc(-c2nnc3n2CCCCC3)c1,i,i,i,i,i,.,.,.,.
CCn1c(/C=C/c2ccc(O)c(O)c2)nc2ccccc2c1=O,i,i,i,i,-4.67*,i,i,i,i
